Laboratory results reported in ChEMBL document CHEMBL1140952 (J Med Chem, 2009).
≈ marks a conversion by molar mass, not a printed value. Each block holds one compound with its values, some of them ahead of it.

Tests used:
[1] = Antiproliferative activity against Met-dependent human GTL16 cells after 72 hrs by MTS assay; assay type: functional, cell-based; conditions: GTL 16, 72 h
[2] = target: T1, Hepatocyte growth factor receptor (Homo sapiens, UniProt P08581); assay: Inhibition of MET
Rattus norvegicus = assay: Cmax in Sprague-Dawley rat at 10 mg/kg, po; assay type: ADME, organism-based; design: dose 10 mg/kg, route oral; conditions: in vivo
Outline: (§1)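 In-life PK: single iv and oral doses given in 70% PEG400-30% water, orally as a solution formulation. Mouse values are averages of six animals and rat values of three. Dog values are averages of two or three animals per route. Plasma Cmax, Tmax, AUC0-24h, iv t1/2, Cl, Vss and oral bioavailability were derived.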

[3] = Inhibition of PKA
[4] = Protein binding in BALB/c mouse; assay type: ADME, organism-based; conditions: in vivo, read-out: PB
[5] = Oral bioavailability in Beagle dog at 5 mg/kg; assay type: ADME, organism-based, Canis lupus familiaris; conditions: in vivo; outline: as §1
[6] = Oral bioavailability in BALB/c mouse at 10 mg/kg; assay type: ADME, organism-based; conditions: in vivo; outline: as §1
[7] = Oral bioavailability in Sprague-Dawley rat at 10 mg/kg; assay type: ADME, organism-based; conditions: in vivo; outline: as §1
[8] = target: Serine/threonine-protein kinase PLK1 (Homo sapiens, UniProt P53350); assay: Inhibition of plk1/3
Mus musculus [9] = assay: Cmax in BALB/c mouse at 10 mg/kg, po; assay type: ADME, organism-based; design: dose 10 mg/kg, route oral; conditions: in vivo; outline: as §1
[10] = Antitumor activity in human GTL16 cells xenografted athymic mouse at 6.25 mg/kg, po administered once daily for 14 days; assay type: functional; conditions: GTL 16, 336 h, read-out: TGI
[11] = target: MAP kinase-activated protein kinase 2 (Homo sapiens, UniProt P49137); assay: Inhibition of MK2
[12] = target: Tyrosine-protein kinase Blk (Homo sapiens, UniProt P51451); assay: Inhibition of Blk by Ambit binding assay
[13] = Half life in Beagle dog at 1 mg/kg, iv; assay type: ADME, organism-based, Canis lupus familiaris; design: dose 1 mg/kg, route intravenous; conditions: in vivo; outline: as §1
[14] = target: Macrophage-stimulating protein receptor (Homo sapiens, UniProt Q04912); assay: Inhibition of Ron
[15] = target: Tyrosine-protein kinase Mer (Homo sapiens, UniProt Q12866); assay: Inhibition of Mer
[16] = Half life in Sprague-Dawley rat at 5 mg/kg, iv; assay type: ADME, organism-based; design: dose 5 mg/kg, route intravenous; conditions: in vivo; outline: as §1
[17] = Half life in BALB/c mouse at 5 mg/kg, iv; assay type: ADME, organism-based; design: dose 5 mg/kg, route intravenous; conditions: in vivo; outline: as §1
[18] = Cmax in human GTL16 cells xenografted athymic mouse at 6.25 mg/kg, po; assay type: ADME, organism-based; design: dose 6.25 mg/kg, route oral; conditions: in vivo
Outline: (§2)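 GTL-16 human gastric carcinoma cells were implanted subcutaneously in athymic mice and tumors staged to about 125 mm³. The compound was then given orally once daily for 14 consecutive days. Drug exposure (Cmax, AUC0-24h) was measured at the dose levels. Toxicity was judged by weight loss or morbidity.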

[19] = target: Mitogen-activated protein kinase 14 (Homo sapiens, UniProt Q16539); assay: Inhibition of p38alpha
[20] = AUC (0 to 24 hrs) in human GTL16 cells xenografted athymic mouse at 50 mg/kg, po; assay type: ADME, organism-based; design: time < 24 hr, dose 50 mg/kg, route oral; conditions: in vivo; outline: as §2
[21] = Tmax in Sprague-Dawley rat at 10 mg/kg, po; assay type: ADME, organism-based; design: dose 10 mg/kg, route oral; conditions: in vivo; outline: as §1
Ephrin type-A receptor 3 = Ephrin type-A receptor 3 (Homo sapiens, UniProt P29320); assay: Inhibition of Epha3 by Ambit binding assay
[22] = target: BDNF/NT-3 growth factors receptor (Homo sapiens, UniProt Q16620); assay: Inhibition of TrkB
NCI-H1993 = assay: Antiproliferative activity against Met-dependent human NCI-H1993 cells after 72 hrs by MTS assay; assay type: functional, cell-based; conditions: NCI-H1993, 72 h
[23] = Protein binding in Sprague-Dawley rat; assay type: ADME, organism-based; conditions: in vivo, read-out: PB
[24] = AUC (0 to 24 hrs) in human GTL16 cells xenografted athymic mouse at 6.25 mg/kg, po; assay type: ADME, organism-based; design: time < 24 hr, dose 6.25 mg/kg, route oral; conditions: in vivo; outline: as §2
[25] = target: Platelet-derived growth factor receptor beta (Homo sapiens, UniProt P09619); assay: Inhibition of PDGFRbeta by cellular proliferation assay
[26] = Clearance in Beagle dog at 1 mg/kg, iv; assay type: ADME, organism-based, Canis lupus familiaris; design: dose 1 mg/kg, route intravenous; conditions: in vivo; outline: as §1
[27] = Clearance in BALB/c mouse at 5 mg/kg, iv; assay type: ADME, organism-based; design: dose 5 mg/kg, route intravenous; conditions: in vivo; outline: as §1
[28] = Antiproliferative activity against Met-driven human U87 cells after 72 hrs by MTS assay; assay type: functional, cell-based, U-87MG ATCC; conditions: U-87 MG
[29] = target: Vascular endothelial growth factor receptor 2 (Homo sapiens, UniProt P35968); assay: Inhibition of VEGFR2
[30] = target: Inhibitor of NF-kappa-B kinase alpha/beta (Homo sapiens, UniProt O14920+O15111); assay: Inhibition of IKK1/2
Mus musculus [31] = assay: Toxicity in human GTL16 cells xenografted athymic mouse assessed as weight loss/morbidity at 6.25 mg/kg, po; assay type: organism-based; design: dose 6.25 mg/kg, route oral; conditions: in vivo; outline: as §2
[32] = Volume of distribution at steady state in BALB/c mouse at 5 mg/kg, iv; assay type: ADME, organism-based; design: dose 5 mg/kg, route intravenous; conditions: in vivo, read-out: Vdss; outline: as §1
[33] = target: Tyrosine-protein kinase receptor TYRO3 (Homo sapiens, UniProt Q06418); assay: Inhibition of Tyro3
[34] = Inhibition of CDK2E
[35] = target: High affinity nerve growth factor receptor (Homo sapiens, UniProt P04629); assay: Inhibition of TrkA
[36] = target: T1, Hepatocyte growth factor receptor; assay: Inhibition of Met phosphorylation in human GTL16 cells after 30 mins; assay type: cell-based
Outline: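 Human GTL-16 gastric carcinoma cells were incubated with compound for 30 min, then lysed. Phospho-Met protein levels in the lysates were assessed across a range of concentrations.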

[37] = Antitumor activity in human GTL16 cells xenografted athymic mouse at 50 mg/kg, po administered once daily for 14 days; assay type: functional; conditions: GTL 16, 336 h, read-out: TGI
Mus musculus [38] = assay: Toxicity in human GTL16 cells xenografted athymic mouse assessed as weight loss/morbidity at 25 mg/kg, po; assay type: organism-based; design: dose 25 mg/kg, route oral; conditions: in vivo; outline: as §2
[39] = Protein binding in Beagle dog; assay type: ADME, organism-based, Canis lupus familiaris; conditions: in vivo, read-out: PB
Canis familiaris = assay: Cmax in Beagle dog at 5 mg/kg, po; assay type: ADME, organism-based, Canis lupus familiaris; design: dose 5 mg/kg, route oral; conditions: in vivo; outline: as §1
Aurora kinase B = Aurora kinase B (Homo sapiens, UniProt Q96GD4); assay: Inhibition of Aurora B
[40] = Cmax in human GTL16 cells xenografted athymic mouse at 50 mg/kg, po; assay type: ADME, organism-based; design: dose 50 mg/kg, route oral; conditions: in vivo; outline: as §2
[41] = Aqueous solubility at pH 1.0; assay type: physicochemical
[42] = Antitumor activity in human GTL16 cells xenografted athymic mouse at 25 mg/kg, po administered once daily for 14 days; assay type: functional; conditions: GTL 16, 336 h, read-out: TGI
[43] = Tmax in Beagle dog at 5 mg/kg, po; assay type: ADME, organism-based, Canis lupus familiaris; design: dose 5 mg/kg, route oral; conditions: in vivo; outline: as §1
[44] = Volume of distribution at steady state in Beagle dog at 1 mg/kg, iv; assay type: ADME, organism-based, Canis lupus familiaris; design: dose 1 mg/kg, route intravenous; conditions: in vivo, read-out: Vdss; outline: as §1
[45] = target: Serine/threonine-protein kinase pim-1 (Homo sapiens, UniProt P11309); assay: Inhibition of pim1
Mus musculus [46] = assay: Toxicity in human GTL16 cells xenografted athymic mouse assessed as weight loss/morbidity at 50 mg/kg, po; assay type: organism-based; design: dose 50 mg/kg, route oral; conditions: in vivo; outline: as §2
[47] = target: Proto-oncogene tyrosine-protein kinase Src (Homo sapiens, UniProt P12931); assay: Inhibition of Src by Ambit binding assay
[48] = Tmax in BALB/c mouse at 10 mg/kg, po; assay type: ADME, organism-based; design: dose 10 mg/kg, route oral; conditions: in vivo; outline: as §1
NCI-N87 = assay: Antiproliferative activity against Met-independent human NCI-N87 cells after 72 hrs by MTS assay; assay type: functional, cell-based; conditions: NCI-N87, 72 h
[49] = Clearance in Sprague-Dawley rat at 5 mg/kg, iv; assay type: ADME, organism-based; design: dose 5 mg/kg, route intravenous; conditions: in vivo; outline: as §1
[50] = Volume of distribution at steady state in Sprague-Dawley rat at 5 mg/kg, iv; assay type: ADME, organism-based; design: dose 5 mg/kg, route intravenous; conditions: in vivo, read-out: Vdss; outline: as §1

T1 sequence (P08581 whole entry): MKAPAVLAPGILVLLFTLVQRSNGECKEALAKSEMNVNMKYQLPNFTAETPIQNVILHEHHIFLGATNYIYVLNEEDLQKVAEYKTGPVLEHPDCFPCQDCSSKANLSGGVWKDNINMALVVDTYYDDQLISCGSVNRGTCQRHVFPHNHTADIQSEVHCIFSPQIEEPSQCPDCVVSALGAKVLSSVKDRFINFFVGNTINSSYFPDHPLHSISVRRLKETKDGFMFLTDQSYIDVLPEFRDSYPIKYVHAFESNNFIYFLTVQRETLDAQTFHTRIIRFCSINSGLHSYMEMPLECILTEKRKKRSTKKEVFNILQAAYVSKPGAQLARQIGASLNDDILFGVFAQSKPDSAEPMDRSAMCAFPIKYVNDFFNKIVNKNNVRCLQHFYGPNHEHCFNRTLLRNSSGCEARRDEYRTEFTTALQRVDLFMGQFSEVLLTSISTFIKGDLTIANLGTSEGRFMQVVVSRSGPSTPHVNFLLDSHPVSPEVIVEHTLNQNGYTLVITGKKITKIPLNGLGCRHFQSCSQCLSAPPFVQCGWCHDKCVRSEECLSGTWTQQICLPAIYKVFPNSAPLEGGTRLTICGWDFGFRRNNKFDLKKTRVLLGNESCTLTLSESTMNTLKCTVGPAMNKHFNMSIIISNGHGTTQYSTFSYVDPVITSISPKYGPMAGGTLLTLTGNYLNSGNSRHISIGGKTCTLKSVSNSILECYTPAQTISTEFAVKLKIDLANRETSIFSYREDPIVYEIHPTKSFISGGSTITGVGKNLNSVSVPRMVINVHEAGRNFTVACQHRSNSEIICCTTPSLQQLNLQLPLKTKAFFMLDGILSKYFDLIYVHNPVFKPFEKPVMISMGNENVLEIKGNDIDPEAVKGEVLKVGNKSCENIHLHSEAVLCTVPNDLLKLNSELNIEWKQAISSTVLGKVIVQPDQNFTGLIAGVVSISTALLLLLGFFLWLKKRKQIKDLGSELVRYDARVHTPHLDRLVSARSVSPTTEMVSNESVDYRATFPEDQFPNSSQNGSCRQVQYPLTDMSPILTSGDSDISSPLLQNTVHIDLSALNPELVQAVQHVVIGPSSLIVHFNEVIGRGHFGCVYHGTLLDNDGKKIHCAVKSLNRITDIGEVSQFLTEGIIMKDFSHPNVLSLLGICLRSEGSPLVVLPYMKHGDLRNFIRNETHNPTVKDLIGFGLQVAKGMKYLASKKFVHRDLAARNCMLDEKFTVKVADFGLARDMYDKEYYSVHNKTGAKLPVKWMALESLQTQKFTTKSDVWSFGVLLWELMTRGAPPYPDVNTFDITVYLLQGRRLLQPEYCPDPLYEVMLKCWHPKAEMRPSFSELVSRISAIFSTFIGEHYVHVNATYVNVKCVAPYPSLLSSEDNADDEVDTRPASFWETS
Sequence of Inhibitor of NF-kappa-B kinase alpha/beta (O14920 whole entry): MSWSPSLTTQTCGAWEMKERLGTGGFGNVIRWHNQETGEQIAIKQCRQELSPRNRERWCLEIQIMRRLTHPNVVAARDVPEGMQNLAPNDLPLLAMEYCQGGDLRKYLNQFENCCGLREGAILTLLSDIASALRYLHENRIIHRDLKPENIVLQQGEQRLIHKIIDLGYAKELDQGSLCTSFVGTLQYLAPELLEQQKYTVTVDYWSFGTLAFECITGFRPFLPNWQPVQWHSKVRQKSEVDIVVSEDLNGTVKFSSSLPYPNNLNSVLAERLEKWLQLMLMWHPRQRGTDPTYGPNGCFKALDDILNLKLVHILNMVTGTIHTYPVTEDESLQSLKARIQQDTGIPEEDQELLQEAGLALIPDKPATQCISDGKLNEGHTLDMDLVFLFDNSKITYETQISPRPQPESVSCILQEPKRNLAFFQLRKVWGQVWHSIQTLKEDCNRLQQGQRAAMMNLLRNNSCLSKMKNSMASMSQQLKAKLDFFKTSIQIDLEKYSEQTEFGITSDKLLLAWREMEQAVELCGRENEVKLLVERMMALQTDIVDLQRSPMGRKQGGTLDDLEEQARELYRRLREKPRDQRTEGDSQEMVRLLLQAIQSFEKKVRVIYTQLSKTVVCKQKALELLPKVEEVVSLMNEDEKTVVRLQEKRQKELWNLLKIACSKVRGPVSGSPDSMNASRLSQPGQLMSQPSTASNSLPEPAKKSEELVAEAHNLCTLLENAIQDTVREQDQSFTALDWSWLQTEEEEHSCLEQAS
Sequence of Inhibitor of NF-kappa-B kinase alpha/beta (O15111 whole entry): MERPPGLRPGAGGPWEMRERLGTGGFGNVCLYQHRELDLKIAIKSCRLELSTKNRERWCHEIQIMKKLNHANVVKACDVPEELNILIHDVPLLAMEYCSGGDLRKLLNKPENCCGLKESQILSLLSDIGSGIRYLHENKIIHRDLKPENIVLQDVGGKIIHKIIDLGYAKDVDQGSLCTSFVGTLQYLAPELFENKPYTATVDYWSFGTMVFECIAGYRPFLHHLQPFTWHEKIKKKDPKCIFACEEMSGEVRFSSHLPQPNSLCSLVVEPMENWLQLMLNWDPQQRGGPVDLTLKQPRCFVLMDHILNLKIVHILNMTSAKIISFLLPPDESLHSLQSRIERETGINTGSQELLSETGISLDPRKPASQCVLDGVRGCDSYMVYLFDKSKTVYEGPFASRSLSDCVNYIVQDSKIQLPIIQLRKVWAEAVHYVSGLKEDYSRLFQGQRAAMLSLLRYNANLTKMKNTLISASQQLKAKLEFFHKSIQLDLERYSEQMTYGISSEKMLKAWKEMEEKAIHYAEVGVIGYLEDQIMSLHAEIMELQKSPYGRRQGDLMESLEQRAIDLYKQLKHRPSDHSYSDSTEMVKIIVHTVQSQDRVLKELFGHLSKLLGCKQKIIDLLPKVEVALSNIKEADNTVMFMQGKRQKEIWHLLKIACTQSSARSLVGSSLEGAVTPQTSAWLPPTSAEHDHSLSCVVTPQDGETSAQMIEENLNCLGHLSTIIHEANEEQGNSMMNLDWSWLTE
Sequence of Serine/threonine-protein kinase pim-1 (P11309 whole entry): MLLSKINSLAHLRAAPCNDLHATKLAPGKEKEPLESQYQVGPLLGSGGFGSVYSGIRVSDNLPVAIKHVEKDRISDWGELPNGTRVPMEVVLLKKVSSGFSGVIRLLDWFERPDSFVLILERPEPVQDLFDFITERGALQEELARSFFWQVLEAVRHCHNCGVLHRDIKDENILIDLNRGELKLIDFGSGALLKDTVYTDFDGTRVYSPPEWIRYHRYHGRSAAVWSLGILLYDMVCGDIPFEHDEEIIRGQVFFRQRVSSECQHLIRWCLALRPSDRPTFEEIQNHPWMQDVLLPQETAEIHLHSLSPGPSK
Sequence of Aurora kinase B (Q96GD4 whole entry): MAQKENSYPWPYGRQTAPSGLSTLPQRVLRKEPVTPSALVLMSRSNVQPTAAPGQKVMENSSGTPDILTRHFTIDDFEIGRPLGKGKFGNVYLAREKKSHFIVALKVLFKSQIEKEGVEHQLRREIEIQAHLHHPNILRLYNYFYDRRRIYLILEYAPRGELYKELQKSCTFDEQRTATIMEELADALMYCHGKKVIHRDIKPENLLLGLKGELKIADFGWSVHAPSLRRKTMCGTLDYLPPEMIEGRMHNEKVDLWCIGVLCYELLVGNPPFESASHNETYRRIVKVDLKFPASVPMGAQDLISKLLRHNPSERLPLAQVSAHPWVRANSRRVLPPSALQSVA
Sequence of Ephrin type-A receptor 3 (P29320 whole entry): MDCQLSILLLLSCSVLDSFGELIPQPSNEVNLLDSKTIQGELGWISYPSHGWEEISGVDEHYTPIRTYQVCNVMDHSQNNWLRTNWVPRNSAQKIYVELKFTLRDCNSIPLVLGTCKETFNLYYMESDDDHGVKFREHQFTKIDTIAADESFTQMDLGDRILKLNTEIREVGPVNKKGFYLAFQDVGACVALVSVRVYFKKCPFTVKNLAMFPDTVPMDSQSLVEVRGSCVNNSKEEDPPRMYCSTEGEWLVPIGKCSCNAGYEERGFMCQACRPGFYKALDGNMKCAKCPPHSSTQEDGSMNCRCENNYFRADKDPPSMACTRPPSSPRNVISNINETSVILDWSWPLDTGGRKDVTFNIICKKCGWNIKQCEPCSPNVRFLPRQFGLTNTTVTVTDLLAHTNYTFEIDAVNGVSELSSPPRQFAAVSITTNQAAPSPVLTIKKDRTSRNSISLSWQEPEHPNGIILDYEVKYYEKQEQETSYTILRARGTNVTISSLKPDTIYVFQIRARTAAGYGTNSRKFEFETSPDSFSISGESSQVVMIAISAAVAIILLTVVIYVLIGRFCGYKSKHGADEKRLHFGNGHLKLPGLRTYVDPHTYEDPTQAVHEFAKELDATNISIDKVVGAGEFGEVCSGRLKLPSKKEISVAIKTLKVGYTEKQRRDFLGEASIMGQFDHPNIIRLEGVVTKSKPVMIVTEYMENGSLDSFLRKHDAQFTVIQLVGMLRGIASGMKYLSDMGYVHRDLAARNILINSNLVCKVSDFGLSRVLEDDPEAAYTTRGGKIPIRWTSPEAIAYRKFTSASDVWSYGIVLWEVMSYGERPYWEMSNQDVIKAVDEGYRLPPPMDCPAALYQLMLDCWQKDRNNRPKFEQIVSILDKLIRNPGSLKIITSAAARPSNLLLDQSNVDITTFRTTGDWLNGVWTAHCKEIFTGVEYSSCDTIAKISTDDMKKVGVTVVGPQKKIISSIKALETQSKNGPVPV
Sequence of Proto-oncogene tyrosine-protein kinase Src (P12931 2-536 limits assumed): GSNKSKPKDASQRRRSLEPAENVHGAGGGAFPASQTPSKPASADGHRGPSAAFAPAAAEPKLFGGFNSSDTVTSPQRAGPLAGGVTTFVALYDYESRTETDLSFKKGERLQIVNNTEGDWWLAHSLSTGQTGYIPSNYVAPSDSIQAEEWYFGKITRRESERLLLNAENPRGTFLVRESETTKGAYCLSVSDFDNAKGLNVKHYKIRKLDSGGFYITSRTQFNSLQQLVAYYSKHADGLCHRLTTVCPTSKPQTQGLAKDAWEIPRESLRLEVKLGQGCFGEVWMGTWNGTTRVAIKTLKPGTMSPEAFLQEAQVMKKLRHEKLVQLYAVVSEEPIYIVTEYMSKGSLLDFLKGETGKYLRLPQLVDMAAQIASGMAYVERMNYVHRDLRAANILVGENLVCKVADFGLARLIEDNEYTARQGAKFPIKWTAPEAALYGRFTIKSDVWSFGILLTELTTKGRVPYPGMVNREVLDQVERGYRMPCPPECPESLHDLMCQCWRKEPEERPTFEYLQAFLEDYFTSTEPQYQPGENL

SMILES: O=C(Nc1ccc(Oc2ccnc3[nH]ccc23)c(F)c1)c1cccn(-c2ccc(F)cc2)c1=O
IC50 [1]: 60 nM

SMILES: CN1CCN(Cc2c(Oc3ccc(NC(=O)c4cccn(-c5ccc(F)cc5)c4=O)cc3F)ccnc2N)CC1
IC50 [1]: 2800 nM
IC50 [2]: 5.9 nM

Continued by falling IC50 [2], values first:

IC50 [2]: 4.5 nM
SMILES: Nc1cc(Oc2ccc(NC(=O)c3cccn(-c4ccc(F)cc4)c3=O)cc2F)ccn1
IC50 [1]: 170 nM

Cmax (Rattus norvegicus): 8.7 µM
IC50 [3]: 550 nM
fraction unbound [4]: < 0.01
bioavailability [5]: 100%
bioavailability [6]: 100%
bioavailability [7]: 100%
IC50 [8]: > 2000 nM
Cmax (Mus musculus [9]): 17.6 µM
IC50 [11]: > 2000 nM
IC50 [12]: > 500 nM
half-life [13]: 4.9 h
IC50 [14]: 1.8 nM
IC50 [15]: 14 nM
half-life [16]: 4.8 h
half-life [17]: 4.5 h
Cmax [18]: 4.5 µM
IC50 [19]: > 2000 nM
AUC(0-t) at 24 h [20]: 567 µM·h
Tmax [21]: 1.7 h
IC50 (Ephrin type-A receptor 3): > 500 nM
IC50 [22]: 190 nM
IC50 (NCI-H1993): 150 nM
fraction unbound [23]: < 0.01
AUC(0-t) at 24 h [24]: 37 µM·h
IC50 [25]: 1000 nM
clearance [26]: 0.82 mL/min/kg
clearance [27]: 4.4 mL/min/kg
IC50 [29]: 180 nM
IC50 [30]: > 2000 nM
Vd [32]: 1.2 L/kg
IC50 [33]: 4.3 nM
IC50 [34]: > 2000 nM
IC50 [35]: 290 nM
IC50 [36]: 20 nM
fraction unbound [39]: < 0.01
Cmax (Canis familiaris): 29 µM
IC50 (Aurora kinase B): 78 nM
Cmax [40]: 43.7 µM
solubility [41]: 400 µg/mL (≈ 780 µM)
Tmax [43]: 2.3 h
Vd [44]: 0.2 L/kg
IC50 [45]: > 2000 nM
IC50 [47]: > 500 nM
Tmax [48]: 0.5 h
clearance [49]: 12.1 mL/min/kg
Vd [50]: 1 L/kg
IC50 [2]: 3.9 nM
SMILES: CCOc1ccn(-c2ccc(F)cc2)c(=O)c1C(=O)Nc1ccc(Oc2ccnc(N)c2Cl)c(F)c1 [BMS-777607]
inhibition in vivo at 6.25 mg/kg [10]: 66%
IC50 [28]: 160 nM
IC50 [1]: 100 nM
Activity (Mus musculus [31]): Non-toxic
inhibition in vivo at 50 mg/kg [37]: 102%
Activity (Mus musculus [38]): Non-toxic
inhibition in vivo at 25 mg/kg [42]: 95%
Activity (Mus musculus [46]): Non-toxic
IC50 (NCI-N87): > 10000 nM

IC50 [2]: 3.4 nM
SMILES: Nc1nccc(Oc2ccc(NC(=O)c3cccn(-c4ccc(F)cc4)c3=O)cc2F)c1CO
IC50 [1]: 280 nM

IC50 [2]: 2.7 nM
SMILES: Nc1nccc(Oc2ccc(NC(=O)c3cccn(-c4ccc(F)cc4)c3=O)cc2F)c1C#CCO
IC50 [1]: 23 nM
